Source: ChEMBL document CHEMBL4257473, “Design, synthesis and antibacterial evaluation of a polycationic calix[4]arene derivative alone and in combination with antibiotics” (Medchemcomm, 2018)
Values after ≈ are worked out from the molar mass of the structure shown.

Columns and labels:
Type in all cases: functional
[1] = system: Pseudomonas aeruginosa; test: Antibacterial activity against Pseudomonas aeruginosa ATCC 9027 assessed as FIC index after overnight incubation in presence of ofloxacin by checkerboard assay
How it was run: (§1)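 Checkerboard combination of the calixarene with each antibiotic, each agent at final 2 to 0.015 times its MIC, giving 64 combinations. Inoculum prepared in Mueller Hinton broth and added at final 5×10^5 CFU mL⁻¹. Plates incubated overnight at 37 °C, then FICI calculated from the combination MICs.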

[2] = system: Staphylococcus epidermidis; test: Potency index, ratio of ofloxacin MBC to test compound MBC for Staphylococcus epidermidis 57
[3] = system: Staphylococcus aureus; test: Bactericidal activity against methicillin-resistant Staphylococcus aureus 15 incubated for 24 hrs followed by replating on Mueller hinton agar plates and measured after 24 hrs; conditions: Staphylococcus aureus, 15, 24 h
How it was run: (§2)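 MBC follows the broth microdilution MIC step (MHB, 5×10^5 CFU mL⁻¹, 37 °C, 24 h). 15 µL from every clear MIC well is seeded onto Mueller Hinton agar and incubated 37 °C for 24 h. MBC is the lowest concentration giving no growth. At least three replicates, and modal value reported.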

[4] = system: Pseudomonas aeruginosa; test: Antibacterial activity against Pseudomonas aeruginosa isolate 1 assessed as FIC index after overnight incubation in presence of tetracycline by checkerboard assay; how it was run: as §1
[5] = system: Staphylococcus epidermidis; test: Bactericidal activity against methicillin-resistant Staphylococcus epidermidis 57 incubated for 24 hrs followed by replating on Mueller hinton agar plates and measured after 24 hrs; conditions: Staphylococcus epidermidis, 57, 24 h; how it was run: as §2
[6] = system: Staphylococcus epidermidis; test: Antibacterial activity against methicillin-resistant Staphylococcus epidermidis 57 assessed as FIC index after overnight incubation in presence of tetracycline by checkerboard assay
How it was run: (§3)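 Checkerboard combinations of calixarene with antibiotic, each at final concentrations from 2 to 0.015 × its MIC, giving 64 combinations per plate. Inoculum prepared in MHB, final 5×10^5 CFU mL⁻¹. Incubated overnight at 37 °C. Fractional inhibitory concentration index calculated from the combination MICs.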

[7] = system: Staphylococcus epidermidis; test: Potency index, ratio of chloramphenicol MBC to test compound MBC for Staphylococcus epidermidis 57
[8] = system: Pseudomonas aeruginosa; test: Bactericidal activity against Pseudomonas aeruginosa isolate 1 incubated for 24 hrs followed by replating on Mueller hinton agar plates and measured after 24 hrs; conditions: isolate 1, 24 h
How it was run: (§4)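 MBC follows a broth microdilution MIC run (Mueller Hinton broth, 5×10^5 CFU mL⁻¹, 37 °C, 24 h). 15 µL from every clear well is seeded onto Mueller Hinton agar and incubated at 37 °C for 24 h. MBC is the lowest concentration giving no growth. At least three replicates, modal result used.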

[9] = system: Pseudomonas aeruginosa; test: Antibacterial activity against Pseudomonas aeruginosa isolate 1 assessed as FIC index after overnight incubation in presence of chloramphenicol by checkerboard assay; how it was run: as §1
[10] = system: Staphylococcus aureus; test: Antibacterial activity against Staphylococcus aureus ATCC 6538 assessed as FIC index after overnight incubation in presence of tetracycline by checkerboard assay; how it was run: as §1
[11] = system: Pseudomonas aeruginosa; test: Antibacterial activity against Pseudomonas aeruginosa ATCC 9027 after 24 hrs by microbroth dilution method; conditions: ATCC 9027, 24 h
How it was run: (§5)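 Broth microdilution per NCCLS guidelines in Mueller Hinton broth, from overnight cultures. Final inoculum 5×10^5 CFU mL⁻¹. Calixarene tested at 1–1024 μg mL⁻¹, ofloxacin 0.06–2048, chloramphenicol 1–2048, tetracycline 0.03–128 μg mL⁻¹. Plates incubated 37 °C for 24 h. MIC is the lowest concentration with no visible growth. Triplicate, with growth control, and modal value reported.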

[12] = system: Pseudomonas aeruginosa; test: Potency index, ratio of chloramphenicol MBC to test compound MBC for Pseudomonas aeruginosa isolate 1
[13] = system: Pseudomonas aeruginosa; test: Potency index, ratio of ofloxacin MBC to test compound MBC for Pseudomonas aeruginosa isolate 1
[14] = system: Pseudomonas aeruginosa; test: Antibacterial activity against Pseudomonas aeruginosa isolate 1 after 24 hrs by microbroth dilution method; conditions: isolate 1, 24 h; how it was run: as §5
[15] = system: Pseudomonas aeruginosa; test: Antibacterial activity against Pseudomonas aeruginosa ATCC 9027 assessed as FIC index after overnight incubation in presence of tetracycline by checkerboard assay; how it was run: as §3
[16] = system: Staphylococcus epidermidis; test: Potency index, ratio of chloramphenicol MBC to test compound MBC for Staphylococcus epidermidis ATCC 35984
[17] = system: Staphylococcus aureus; test: Antibacterial activity against Staphylococcus aureus ATCC 6538 assessed as FIC index after overnight incubation in presence of chloramphenicol by checkerboard assay; how it was run: as §1
[18] = system: Staphylococcus aureus; test: Antibacterial activity against Staphylococcus aureus ATCC 6538 after 24 hrs by microbroth dilution method; conditions: ATCC 6538, 24 h; how it was run: as §5
[19] = system: Pseudomonas aeruginosa; test: Antibacterial activity against Pseudomonas aeruginosa isolate 1 assessed as FIC index after overnight incubation in presence of ofloxacin by checkerboard assay; how it was run: as §1
[20] = system: Staphylococcus epidermidis; test: Potency index, ratio of ofloxacin MIC to test compound MIC for Staphylococcus epidermidis 57
[21] = system: Staphylococcus aureus; test: Potency index, ratio of chloramphenicol MIC to test compound MIC for methicillin-resistant Staphylococcus aureus 15
[22] = system: Pseudomonas aeruginosa; test: Antibacterial activity against Pseudomonas aeruginosa ATCC 9027 assessed as FIC index after overnight incubation in presence of chloramphenicol by checkerboard assay; how it was run: as §1
[23] = system: Staphylococcus epidermidis; test: Antibacterial activity against Staphylococcus epidermidis ATCC 35984 after 24 hrs by microbroth dilution method; conditions: ATCC 35984, 24 h
How it was run: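 Broth microdilution per NCCLS guidelines in Mueller Hinton broth, overnight culture inoculated at final 5×10^5 CFU mL⁻¹. Calixarene tested at 1-1024 µg mL⁻¹. Incubation 37 °C for 24 h. MIC taken as the lowest concentration with no visible growth. Growth control included, triplicate runs, modal value reported.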

[24] = system: Pseudomonas aeruginosa; test: Bactericidal activity against Pseudomonas aeruginosa ATCC 9027 incubated for 24 hrs followed by replating on Mueller hinton agar plates and measured after 24 hrs; conditions: ATCC 9027, 24 h; how it was run: as §4
[25] = system: Staphylococcus epidermidis; test: Antibacterial activity against Staphylococcus epidermidis ATCC 35984 assessed as FIC index after overnight incubation in presence of ofloxacin by checkerboard assay; how it was run: as §1
[26] = system: Staphylococcus aureus; test: Antibacterial activity against methicillin-resistant Staphylococcus aureus 15 assessed as FIC index after overnight incubation in presence of ofloxacin by checkerboard assay; how it was run: as §3
[27] = system: Staphylococcus epidermidis; test: Bactericidal activity against Staphylococcus epidermidis ATCC 35984 incubated for 24 hrs followed by replating on Mueller hinton agar plates and measured after 24 hrs; conditions: ATCC 35984, 24 h; how it was run: as §2
[28] = system: Staphylococcus epidermidis; test: Antibacterial activity against methicillin-resistant Staphylococcus epidermidis 57 after 24 hrs by microbroth dilution method; conditions: Staphylococcus epidermidis, 57, 24 h; how it was run: as §5
[29] = system: Staphylococcus epidermidis; test: Potency index, ratio of chloramphenicol MIC to test compound MIC for Staphylococcus epidermidis ATCC 35984
[30] = system: Staphylococcus aureus; test: Antibacterial activity against methicillin-resistant Staphylococcus aureus 15 after 24 hrs by microbroth dilution method; conditions: Staphylococcus aureus, 15, 24 h; how it was run: as §5
[31] = system: Staphylococcus epidermidis; test: Potency index, ratio of chloramphenicol MIC to test compound MIC for Staphylococcus epidermidis 57
[32] = system: Staphylococcus aureus; test: Potency index, ratio of chloramphenicol MBC to test compound MBC for methicillin-resistant Staphylococcus aureus 15
[33] = system: Staphylococcus aureus; test: Antibacterial activity against Staphylococcus aureus ATCC 6538 assessed as FIC index after overnight incubation in presence of ofloxacin by checkerboard assay; how it was run: as §1
[34] = system: Staphylococcus epidermidis; test: Antibacterial activity against methicillin-resistant Staphylococcus epidermidis 57 assessed as FIC index after overnight incubation in presence of ofloxacin by checkerboard assay; how it was run: as §3
[35] = system: Staphylococcus aureus; test: Bactericidal activity against Staphylococcus aureus ATCC 6538 incubated for 24 hrs followed by replating on Mueller hinton agar plates and measured after 24 hrs; conditions: ATCC 6538, 24 h; how it was run: as §2
[36] = system: Staphylococcus epidermidis; test: Antibacterial activity against Staphylococcus epidermidis ATCC 35984 assessed as FIC index after overnight incubation in presence of chloramphenicol by checkerboard assay; how it was run: as §3
[37] = system: Staphylococcus aureus; test: Antibacterial activity against methicillin-resistant Staphylococcus aureus 15 assessed as FIC index after overnight incubation in presence of tetracycline by checkerboard assay; how it was run: as §3
[38] = system: Pseudomonas aeruginosa; test: Potency index, ratio of chloramphenicol MIC to test compound MIC for Pseudomonas aeruginosa isolate 1

Structure (SMILES): CCCOc1c2cc(C[N+](C)(CCO)CCO)cc1Cc1cc(C[N+](C)(CCO)CCO)cc(c1OCCC)Cc1cc(C[N+](C)(CCO)CCO)cc(c1OCCC)Cc1cc(C[N+](C)(CCO)CCO)cc(c1OCCC)C2.[Cl-].[Cl-].[Cl-].[Cl-]
- fractional inhibitory concentration index (FICI) [1]: 1.06
- Ratio [2]: 262
- MBC [3]: 8 µg/mL
- fractional inhibitory concentration index (FICI) [4]: 0.56
- MBC [5]: 8 µg/mL
- fractional inhibitory concentration index (FICI) [6]: 1.03
- Ratio [7]: 32
- MBC [8]: 256 µg/mL
- fractional inhibitory concentration index (FICI) [9]: 0.53
- fractional inhibitory concentration index (FICI) [10]: 1.48
- MIC [11]: 128 µg/mL
- Ratio [12]: 4
- Ratio [13]: 2
- MIC [14]: 256 µg/mL
- fractional inhibitory concentration index (FICI) [15]: 1.06
- Ratio [16]: 16
- fractional inhibitory concentration index (FICI) [17]: 1.12
- MIC [18]: 4 µg/mL
- fractional inhibitory concentration index (FICI) [19]: 0.62
- Ratio [20]: 131
- Ratio [21]: 2
- fractional inhibitory concentration index (FICI) [22]: 0.62
- MIC [23]: 4 µg/mL
- MBC [24]: 256 µg/mL
- fractional inhibitory concentration index (FICI) [25]: 1.25
- fractional inhibitory concentration index (FICI) [26]: 1
- MBC [27]: 8 µg/mL
- MIC [28]: 4 µg/mL
- Ratio [29]: 4
- MIC [30]: 4 µg/mL
- Ratio [31]: 2
- Ratio [32]: 16
- fractional inhibitory concentration index (FICI) [33]: 1.25
- fractional inhibitory concentration index (FICI) [34]: 1
- MBC [35]: 8 µg/mL
- fractional inhibitory concentration index (FICI) [36]: 1.03
- fractional inhibitory concentration index (FICI) [37]: 1.03
- Ratio [38]: 2

Structure (SMILES): O=C(N[C@H](CO)[C@H](O)c1ccc([N+](=O)[O-])cc1)C(Cl)Cl [CHLORAMPHENICOL]
- MBC [3]: 128 µg/mL (≈ 396 µM)
- MBC [5]: 256 µg/mL (≈ 792 µM)
- MBC [8]: 1020 µg/mL (≈ 3170 µM)
- MIC [11]: 64 µg/mL (≈ 198 µM)
- MIC [14]: 512 µg/mL (≈ 1580 µM)
- MIC [18]: 4 µg/mL (≈ 12.4 µM)
- MIC [23]: 16 µg/mL (≈ 49.5 µM)
- MBC [24]: 128 µg/mL (≈ 396 µM)
- MBC [27]: 128 µg/mL (≈ 396 µM)
- MIC [28]: 8 µg/mL (≈ 24.8 µM)
- MIC [30]: 8 µg/mL (≈ 24.8 µM)
- MBC [35]: 8 µg/mL (≈ 24.8 µM)

Structure (SMILES): CC1COc2c(N3CCN(C)CC3)c(F)cc3c(=O)c(C(=O)O)cn1c23 (stereo not drawn) [OFLOXACIN]
- MBC [3]: > 2050 µg/mL
- MBC [5]: > 2050 µg/mL
- MBC [8]: 512 µg/mL (≈ 1420 µM)
- MIC [14]: 256 µg/mL (≈ 708 µM)
- MIC [18]: 0.25 µg/mL (≈ 0.692 µM)
- MIC [23]: 0.25 µg/mL (≈ 0.692 µM)
- MBC [24]: 2 µg/mL (≈ 5.53 µM)
- MBC [27]: 0.5 µg/mL (≈ 1.38 µM)
- MIC [28]: 512 µg/mL (≈ 1420 µM)
- MIC [30]: 512 µg/mL (≈ 1420 µM)
- MBC [35]: 0.5 µg/mL (≈ 1.38 µM)

Structure (SMILES): CN(C)[C@@H]1C(O)=C(C(N)=O)C(=O)[C@@]2(O)C(O)=C3C(=O)c4c(O)cccc4[C@@](C)(O)[C@H]3C[C@@H]12 [TETRACYCLINE]
- MBC [3]: 16 µg/mL (≈ 36 µM)
- MBC [5]: 16 µg/mL (≈ 36 µM)
- MBC [8]: 32 µg/mL (≈ 72 µM)
- MIC [11]: 16 µg/mL (≈ 36 µM)
- MIC [14]: 16 µg/mL (≈ 36 µM)
- MIC [18]: 0.125 µg/mL (≈ 0.281 µM)
- MIC [23]: 0.5 µg/mL (≈ 1.13 µM)
- MBC [24]: 32 µg/mL (≈ 72 µM)
- MBC [27]: 8 µg/mL (≈ 18 µM)
- MIC [28]: 1 µg/mL (≈ 2.25 µM)
- MIC [30]: 1 µg/mL (≈ 2.25 µM)
- MBC [35]: 4 µg/mL (≈ 9 µM)
